Data published in ChEMBL document CHEMBL1157292, “(+)-agelasine D: improved synthesis and evaluation of antibacterial and cytotoxic activities” (J Nat Prod, 2006).
pIC50: −log10 of the molar value. ≈ marks a conversion by molar mass, not a printed value. Calls of active or inactive are those of the source. The calls are words filed in the database; no cut-off is given here.

Columns and labels:
[1] = system: Bacteroides thetaiotaomicron; test: Antibacterial activity against Bacteroides thetaiotaomicron DSM 2255 by standard broth microdilution technique; format: functional
Method in brief: (§1)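 Strains kept at -80 °C and grown on blood agar at 35 °C for 24 h before testing. DMSO stocks were serially 2-fold diluted in reduced Wilkins-Chalgren broth to final 0.125–32 μg/mL. Colony suspension was set to 0.5 McFarland and diluted 1:10 (~1.5 × 10⁷ CFU/mL); 10 μL was added per well, in triplicate. Incubated anaerobically at 35 °C for 48 h. MIC was the lowest concentration without visible growth. Tests were repeated at least once.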

[2] = system: Mycobacterium tuberculosis; test: Antibacterial activity against Mycobacterium tuberculosis by standard broth microdilution technique; format: functional
[3] = Cytotoxicity against human RPMI 8226/s cells after 72 hrs by fluorometric microculture cytotoxicity assay; format: functional, cell-based; details: RPMI8226/S
Method in brief: (§2)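 FMCA method: compounds dissolved in 10% DMSO were tested at 10 concentrations, 0.15625–80 μM, each in triplicate. Plates included solvent, medium, Triton X-100 and PBS controls. Cells were exposed for 72 h, washed with PBS, and incubated with FDA for 40 min. Fluorescence, proportional to living cells, gave a survival index at each concentration. Values are mean ± SEM of triplicates, fitted by nonlinear regression.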

Enterococcus faecalis = test: Antibacterial activity against Enterococcus faecalis by standard broth microdilution technique; format: functional
Method in brief: (§3)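 Exponential-phase cultures were diluted to a final inoculum of 1 × 10⁶ CFU/mL and mixed 1:1 with serial dilutions made in double-distilled water. Medium was 2% bactopeptone water for S. aureus, E. coli and P. aeruginosa, and brain heart infusion broth for E. faecalis and S. pyogenes. Incubated at 37 °C overnight. MIC was the lowest concentration without visible growth. Gentamycin served as internal control.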

Pseudomonas aeruginosa = test: Antibacterial activity against Pseudomonas aeruginosa ATCC 27853 by standard broth microdilution technique; format: functional; method in brief: as §3
Streptococcus pyogenes = test: Antibacterial activity against Streptococcus pyogenes ATCC 19615 by standard broth microdilution technique; format: functional; method in brief: as §3
U-937/GTB [4] = test: Cytotoxicity against human U937 GTB cells after 72 hrs by fluorometric microculture cytotoxicity assay; format: functional, cell-based; method in brief: as §2
ACHN [5] = test: (§4) Cytotoxicity against multidrug-resistant human ACHN cells after 72 hrs by fluorometric microculture cytotoxicity assay; format: functional, cell-based; method in brief: as §2
Bacteroides fragilis = test: Antibacterial activity against Bacteroides fragilis DSM 2151 by standard broth microdilution technique; format: functional; method in brief: as §1
Escherichia coli = test: Antibacterial activity against Escherichia coli ATCC 25922 by standard broth microdilution technique; format: functional; method in brief: as §3
Staphylococcus aureus = test: Antibacterial activity against Staphylococcus aureus ATCC 25923 by standard broth microdilution technique; format: functional; method in brief: as §3
[6] = Cytotoxicity against human CEM/s cells after 72 hrs by fluorometric microculture cytotoxicity assay; format: functional, cell-based; method in brief: as §2
L1210 = test: Cytotoxicity against mouse L1210 cells; format: functional, cell-based
ACHN [7] = test: as §4; format: functional, cell-based; method in brief: as §2; remark: listed apart in the source
Homo sapiens = species on record: Homo sapiens; test: Cytotoxicity against human RPMI 8226/s cells at 80 uM after 72 hrs by fluorometric microculture cytotoxicity assay; format: functional, cell-based; method in brief: as §2
CEM/s = test: Cytotoxicity against human CEM/s cells at 80 uM after 72 hrs by fluorometric microculture cytotoxicity assay; format: functional, cell-based; method in brief: as §2
U-937/GTB [8] = test: Cytotoxicity against human U937 GTB cells at 80 uM after 72 hrs by fluorometric microculture cytotoxicity assay; format: functional, cell-based; method in brief: as §2

| SMILES | MIC [1] | MIC [2] | pIC50 [3] | pIC50 (U-937/GTB [4]) | pIC50 (ACHN [5]) | MIC (Bacteroides fragilis) | MIC (Escherichia coli) | MIC (Staphylococcus aureus) | pIC50 [6] | also measured |
| --- | --- | --- | --- | --- | --- | --- | --- | --- | --- | --- |
| C=C1CC[C@H]2C(C)(C)CCC[C@]2(C)[C@H]1CC/C(C)=C/Cn1c[n+](C)c2ncnc(N)c21.[Cl-] | 8 mg/L | > 6.25 mg/L | 5.43 | 5.25 | 4.60 | 16 mg/L | 8 mg/L | 1 mg/L | 5.33 | MIC (Enterococcus faecalis): 8 mg/L; MIC (Pseudomonas aeruginosa): 16 mg/L; MIC (Streptococcus pyogenes): 2 mg/L |
| CO[C@H]1/C=C/O[C@@]2(C)Oc3c(C)c(O)c4c(O)c(c(/C=N/N5CCN(C)CC5)c(O)c4c3C2=O)NC(=O)/C(C)=C\C=C\[C@H](C)[C@H](O)[C@@H](C)[C@@H](O)[C@@H](C)[C@H](OC(C)=O)[C@@H]1C [RIFAMPIN] |  | 0.25 mg/L (≈ 0.304 µM) |  |  |  |  |  |  |  |  |
| COc1cccc2c1C(=O)c1c(O)c3c(c(O)c1C2=O)C[C@@](O)(C(=O)CO)C[C@@H]3O[C@H]1C[C@H](N)[C@H](O)[C@H](C)O1 [DOXORUBICIN] |  |  | 6.89 |  |  |  |  |  | 6.74 |  |
| C/C(=C\Cn1c[n+](C)c2ncnc(N)c21)CC[C@@]1(C)[C@H](C)CC[C@@]2(C)C(COC(=O)c3cc(Br)c[nH]3)=CCC[C@@H]12 |  |  |  |  |  |  |  |  |  | pIC50 (L1210): 5.32 |
| C=C1CC[C@H]2C(C)(C)CCC[C@]2(C)[C@H]1CC/C(C)=C/Cn1c[n+](C)c2nc[n-]/c(=N\OC)c21 | 4 mg/L (≈ 8.86 µM) | > 6.25 mg/L | 6.70 | 5.99 | 5.10 | 4 mg/L (≈ 8.86 µM) | 8 mg/L (≈ 17.7 µM) | 2 mg/L (≈ 4.43 µM) | 5.63 | MIC (Enterococcus faecalis): 8 mg/L (≈ 17.7 µM); MIC (Pseudomonas aeruginosa): 32 mg/L (≈ 70.8 µM); MIC (Streptococcus pyogenes): 2 mg/L (≈ 4.43 µM) |
| CC(=O)O[C@H]1C(=O)[C@@]2(C)[C@H]([C@H](OC(=O)c3ccccc3)[C@]3(O)C[C@H](OC(=O)[C@H](O)[C@@H](NC(=O)c4ccccc4)c4ccccc4)C(C)=C1C3(C)C)[C@]1(OC(C)=O)CO[C@@H]1C[C@@H]2O [PACLITAXEL] |  |  | 8.15 |  |  |  |  |  | 8.15 |  |
| Cc1ncc([N+](=O)[O-])n1CCO [METRONIDAZOLE] | 1 mg/L (≈ 5.84 µM) |  |  |  |  | 0.5 mg/L (≈ 2.92 µM) |  |  |  |  |
| C=C1CC[C@H]2C(C)(C)CCC[C@]2(C)[C@H]1CC/C(C)=C/Cn1c[n+](C)c2nc[n-]/c(=N\OC(C)(C)C)c21 | 4 mg/L (≈ 8.1 µM) | 3.13 mg/L (≈ 6.34 µM) | < 4.10 | < 4.10 | < 4.10 | 4 mg/L (≈ 8.1 µM) | 32 mg/L (≈ 64.8 µM) | 6 mg/L (≈ 12.2 µM) | < 4.10 | Activity (ACHN [7]): inactive; Activity (Homo sapiens): inactive; Activity (CEM/s): inactive; Activity (U-937/GTB [8]): inactive |
